Experimental data: ChEMBL document CHEMBL2057089, “Design and synthesis of novel p38α MAP kinase inhibitors: discovery of pyrazole-benzyl ureas bearing 2-molpholinopyrimidine moiety” (Bioorg Med Chem Lett, 2012)

Columns and labels:
[1] = molecular target: Mitogen-activated protein kinase 14 (Homo sapiens, UniProt Q16539); experiment: Inhibition of human recombinant P38alpha-mediated ATF2 phosphorylation after 1 hr
Mus musculus [2] = experiment: Antiinflammatory activity in BALB/c mouse model of endotoxic shock assessed as inhibition of LPS-induced TNFalpha production at 50 mg/kg, po administered 30 mins before LPS challenge measured after 60 mins by ELISA; format: functional
In short: (§1)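 Male BALB/c mice, 8 weeks old, were dosed orally at 10 mL/kg. Controls received vehicle (27% hydroxypropyl-β-cyclodextrin, 10 mL/kg). LPS (1 mg/kg) was injected i.p. 30 min after dosing. Blood was taken 60 min after LPS, and serum was separated for TNF-α measurement.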

[3] = Antiinflammatory activity in human whole blood cells assessed as inhibition of LPS-induced TNFalpha production after 4 hrs by time-resolved fluorescence assay; format: functional, cell-based
In short: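 Freshly drawn heparinized human whole blood was given compound diluted in human serum AB and preincubated 1 h at 37 °C. It was then stimulated with LPS (200 ng/mL, E. coli O111:B4) for 4 h at 37 °C. Supernatant TNF-α was read by homogeneous time-resolved fluorescence.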

Mus musculus [4] = experiment: Hepatotoxicity in Crlj:CD1(ICR) mouse assessed as change in plasma AST level at 2000 mg/kg, po administered for 5 consecutive days measured 24 hrs post final dosing (reference value: 45 +/- 11 U/L); format: toxicity, organism-based; design: dose 2000 mg/kg, route oral; details: in vivo
Mus musculus [5] = experiment: Hepatotoxicity in Crlj:CD1(ICR) mouse assessed as change in plasma AST level at 1000 mg/kg, po administered for 5 consecutive days measured 24 hrs post final dosing (reference value: 45 +/- 11 U/L); format: toxicity, organism-based; design: dose 1000 mg/kg, route oral; details: in vivo
Mus musculus [6] = experiment: Hepatotoxicity in Crlj:CD1(ICR) mouse assessed as change in plasma AST level at 500 mg/kg, po administered for 5 consecutive days measured 24 hrs post final dosing (reference value: 45 +/- 11 U/L); format: toxicity, organism-based; design: dose 500 mg/kg, route oral; details: in vivo
Mus musculus [7] = experiment: Hepatotoxicity in Crlj:CD1(ICR) mouse assessed as change in plasma ALT level at 2000 mg/kg, po administered for 5 consecutive days measured 24 hrs post final dosing (reference value: 24 +/- 4 U/L); format: toxicity, organism-based; design: dose 2000 mg/kg, route oral; details: in vivo
Mus musculus [8] = experiment: Hepatotoxicity in Crlj:CD1(ICR) mouse assessed as change in plasma ALT level at 1000 mg/kg, po administered for 5 consecutive days measured 24 hrs post final dosing (reference value: 24 +/- 4 U/L); format: toxicity, organism-based; design: dose 1000 mg/kg, route oral; details: in vivo
Mus musculus [9] = experiment: Hepatotoxicity in Crlj:CD1(ICR) mouse assessed as change in plasma ALT level at 500 mg/kg, po administered for 5 consecutive days measured 24 hrs post final dosing (reference value: 24 +/- 4 U/L); format: toxicity, organism-based; design: dose 500 mg/kg, route oral; details: in vivo
Mus musculus [10] = experiment: Antiinflammatory activity in po dosed BALB/c mouse model of endotoxic shock assessed as inhibition of LPS-induced TNFalpha production administered 30 mins before LPS challenge measured after 60 mins by ELISA
Mus musculus [11] = experiment: Antiinflammatory activity in BALB/c mouse model of endotoxic shock assessed as inhibition of LPS-induced TNFalpha production at 100 mg/kg, po administered 30 mins before LPS challenge measured after 60 mins by ELISA; format: functional; in short: as §1
Mus musculus [12] = experiment: Hepatotoxicity in Crlj:CD1(ICR) mouse assessed as change in plasma direct bilirubin level at 500 to 1000 mg/kg, po administered for 5 consecutive days measured 24 hrs post final dosing; format: toxicity, organism-based; design: dose 500-1000 mg/kg, route oral; details: in vivo
Mus musculus [13] = experiment: Hepatotoxicity in Crlj:CD1(ICR) mouse assessed as change in plasma total bilirubin level at 500 to 1000 mg/kg, po administered for 5 consecutive days measured 24 hrs post final dosing; format: toxicity, organism-based; design: dose 500-1000 mg/kg, route oral; details: in vivo
Mus musculus [14] = experiment: Hepatotoxicity in Crlj:CD1(ICR) mouse assessed as change in plasma AST level at 500 to 1000 mg/kg, po administered for 5 consecutive days measured 24 hrs post final dosing; format: toxicity, organism-based; design: dose 500-1000 mg/kg, route oral; details: in vivo

Mitogen-activated protein kinase 14, sequence (Q16539 whole entry): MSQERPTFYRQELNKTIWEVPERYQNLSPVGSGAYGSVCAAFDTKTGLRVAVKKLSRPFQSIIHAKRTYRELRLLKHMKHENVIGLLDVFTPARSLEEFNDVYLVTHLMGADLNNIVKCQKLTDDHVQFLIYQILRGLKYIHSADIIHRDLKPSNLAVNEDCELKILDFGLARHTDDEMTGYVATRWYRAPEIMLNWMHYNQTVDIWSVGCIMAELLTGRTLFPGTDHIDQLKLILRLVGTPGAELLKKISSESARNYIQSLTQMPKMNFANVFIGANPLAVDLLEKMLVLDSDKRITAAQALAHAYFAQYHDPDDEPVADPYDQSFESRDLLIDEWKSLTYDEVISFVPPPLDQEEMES

Row | Compound | IC50 [1] [nM] | IC50 [3] [nM] | further results
1 | Cc1ccc(-n2nc(C(C)(C)C)cc2NC(=O)NCc2ccccc2O)cc1 | 1500 |  | 
2 | Cc1ccc(-n2nc(C(C)(C)C)cc2NC(=O)NCc2ccccc2Oc2ccnc(N3CCOCC3)n2)cc1 | 12 | 720 | inhibition in vivo at 50 mg/kg (Mus musculus [2]): 65%
3 | Cc1ccc(-n2nc(C(C)(C)C)cc2NC(=O)NCc2ccccc2Oc2ccnc(N3CCCCC3)n2)cc1 | 13 |  | 
4 | Cc1ccc(-n2nc(C(C)(C)C)cc2NC(=O)NCc2ccccc2Oc2ccnc(Cl)n2)cc1 | 20 |  | 
5 | Cc1ccc(-n2nc(C(C)(C)C)cc2NC(=O)NCc2cc(F)ccc2Oc2ccnc(N3CCOCC3)n2)cc1 | 4 | 230 | Activity (Mus musculus [4]): 46 U/L; Activity (Mus musculus [5]): 47 U/L; Activity (Mus musculus [6]): 42 U/L; Activity (Mus musculus [7]): 28 U/L; Activity (Mus musculus [8]): 32 U/L; Activity (Mus musculus [9]): 26 U/L; ED50 (Mus musculus [10]): 16 mg/kg; inhibition in vivo at 50 mg/kg (Mus musculus [2]): 84%
6 | Cc1ccc(-n2nc(C(C)(C)C)cc2NC(=O)NCc2cc(Cl)ccc2Oc2ccnc(N3CCOCC3)n2)cc1 | 5 | 190 | inhibition in vivo at 100 mg/kg (Mus musculus [11]): 81%
7 | Cc1ccc(-n2nc(C(C)(C)C)cc2NC(=O)NCc2cc(C)ccc2Oc2ccnc(N3CCOCC3)n2)cc1 | 13 | 970 | 
8 | Cc1ccc(-n2nc(C(C)(C)C)cc2NC(=O)NCc2cc(C(F)(F)F)ccc2Oc2ccnc(N3CCOCC3)n2)cc1 | 35 | > 10000 | 
9 | Cc1ccc(-n2nc(C(C)(C)C)cc2NC(=O)NCc2cc(F)cc(F)c2Oc2ccnc(N3CCOCC3)n2)cc1 | 3 | 48 | 
10 | Cc1ccc(-n2nc(C(C)(C)C)cc2NC(=O)NCc2cc(F)cc(Cl)c2Oc2ccnc(N3CCOCC3)n2)cc1 | 11 | 110 | 
11 | Cc1ccc(-n2nc(C(C)(C)C)cc2NC(=O)NCc2cc(F)cc(C)c2Oc2ccnc(N3CCOCC3)n2)cc1 | 14 |  | 
12 | Cc1ccc(-n2nc(C(C)(C)C)cc2NC(=O)Nc2ccc(OCCN3CCOCC3)c3ccccc23)cc1 [DORAMAPIMOD] |  | 600 | Activity (Mus musculus [12]): Toxic; Activity (Mus musculus [13]): Toxic; Activity (Mus musculus [14]): Toxic; inhibition in vivo at 50 mg/kg (Mus musculus [2]): 82%
